Laboratory results as given in ChEMBL document CHEMBL1944531, “In silico assay for assessing phospholipidosis potential of small druglike molecules: training, validation, and refinement using several data sets” (J Med Chem, 2012).

Key:
Design in all cases: species or system Bos taurus, Cornea
Details in all cases: cattle, corneal fibroblast
[1] = Induction of phospholipidosis in bovine corneal fibroblasts assessed as lamellar inclusion bodies after 72 hrs by light microscopy
[2] = Induction of phospholipidosis in bovine corneal fibroblasts assessed as lamellar inclusion bodies at 20 uM after 72 hrs by light microscopy
Outline: (§1)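 Primary bovine corneal fibroblasts from collagenase-treated explants, passage 2–8, grown in DMEM/10% FCS/L-glutamine/antibiotics at 37 °C, 5% CO2. Confluent cells exposed 72 h to compound at 2.5, 5.0, 7.5, 10.0, 12.5, 15.0 or 20 μM (DMSO 1% where used). Controls: medium, 1% DMSO, imipramine 10 μM, in duplicate. Cells were fixed in 1% glutaraldehyde, stained overnight with 1% tannic acid, and black intracytoplasmic inclusions scored qualitatively by light microscopy.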

[3] = Induction of phospholipidosis in bovine corneal fibroblasts assessed as lamellar inclusion bodies at 7.5 uM after 72 hrs by light microscopy; outline: as §1
[4] = Induction of phospholipidosis in bovine corneal fibroblasts assessed as lamellar inclusion bodies at 2.5 to 20 uM after 72 hrs by light microscopy; outline: as §1

| Molecule | Activity [1] | also measured |
| --- | --- | --- |
| CN(C(=O)C(C)(C)c1cc(C(F)(F)F)cc(C(F)(F)F)c1)c1cnc(NCCO)cc1-c1ccccc1Cl | Non-toxic |  |
| CCN(CCO)CCCCOc1ccc2c(-c3ccc(Br)cc3)nsc2c1 | Toxic |  |
| CC(C)CC(N(C)C)C1(c2ccc(Cl)cc2)CCC1.Cl (centres undefined) | Toxic |  |
| Cc1c(Cl)ccc2c1N1[C@H](CNC[C@H]1C)C2 | Toxic | Activity [2]: Toxic |
| CC(OCC1CC1)c1ccc2c(n1)N1[C@@H](CNC[C@H]1C)C2 (some centres undefined) | Toxic | Activity [3]: Toxic |
| COc1cc(F)c(C(OC)C(=O)NCc2ccc(C(=N)N)cc2)c(F)c1.Cl (centres undefined) | Non-toxic |  |
| CCO[C@@H](C)c1ccc2c(n1)N1[C@@H](CNC[C@H]1C)C2.Cl | Non-toxic | Activity [2]: Toxic |
| COc1ccc(C2CCOCC2)c2sc(NC(=O)N(C)C3CCN(C)CC3)nc12 | Toxic |  |
| CS(=O)(=O)O.Cc1cc(-c2cnccn2)nn1CCC(C)(C)NCC(=O)N1CCC[C@H]1C#N | Non-toxic |  |
| CC(C)COc1ccc(S(C)(=O)=O)cc1C(=O)N1Cc2cnc(C(F)(F)F)cc2C1 | Non-toxic |  |
| COc1cc(-c2nc(N)c(CN)c(-c3ccc(Cl)cc3Cl)n2)cc(OC)c1OC | Toxic |  |
| CC(C)(CCn1cnc(-c2cccnc2)c1)NCC(=O)N1CCC[C@H]1C#N.CS(=O)(=O)O | Non-toxic |  |
| COc1ccc(S(=O)(=O)N(c2ccc(F)cc2)C2CCN([C@@H]3COCC[C@@]3(O)c3ccccc3)CC2)cc1 | Non-toxic |  |
| Cc1cc(C#Cc2cn(-c3ccc(F)cc3)c(C)n2)ccn1 | Non-toxic |  |
| CN1CCN([C@@H]2CCN(C(=O)c3cc(C(F)(F)F)cc(C(F)(F)F)c3)C[C@@H]2c2ccccc2)CC1 | Toxic |  |
| Cc1cc(-c2cc(-c3ccccc3C)c(C(=O)NCc3cc(C(F)(F)F)cc(C(F)(F)F)c3)cn2)ccn1 | Non-toxic |  |
| O=C(c1cc(C(F)(F)F)cc(C(F)(F)F)c1)N1CC[C@@H](N2CCOCC2)[C@@H](c2ccc(Cl)cc2)C1 | Toxic |  |
| CN(CC[C@H]1CC[C@H](CN2CCCCC2)CC1)C(=O)Oc1ccc(C(F)(F)F)cc1 | Toxic |  |
| C[C@@H]1CNC[C@H]2Cc3ccc(Cl)nc3N21 | Non-toxic | Activity [4]: Toxic |
| Cc1ccc2c(n1)N1[C@@H](CNC[C@H]1C)C2 | Non-toxic |  |
| C[C@H](C(N)=O)N1CCc2cc(OCc3cccc(F)c3)ccc2C1 | Toxic |  |
| NCc1c(N)nc(-c2ccccc2)nc1-c1ccc(Cl)cc1Cl | Toxic |  |
| COc1cc2c(cc1OC)[C@@H]1C[C@H](N)[C@@H](N3C[C@@H](C)CC3=O)CN1CC2 | Non-toxic |  |
| NCC[C@H](O)C(=O)N[C@@H]1C[C@H](N)[C@@H](O[C@H]2O[C@H](CN)[C@@H](O)[C@H](O)[C@H]2O)[C@H](O)[C@H]1O[C@H]1O[C@H](CO)[C@@H](O)[C@H](N)[C@H]1O [AMIKACIN] | Non-toxic |  |
| CCCCc1oc2ccccc2c1C(=O)c1cc(I)c(OCCN(CC)CC)c(I)c1 [AMIODARONE] | Toxic |  |
| O=C(N[C@H](CO)[C@H](O)c1ccc([N+](=O)[O-])cc1)C(Cl)Cl [CHLORAMPHENICOL] | Non-toxic |  |
| CN1CCN(C(c2ccccc2)c2ccc(Cl)cc2)CC1 (centres undefined) [CHLORCYCLIZINE] | Toxic |  |
| CCN(CC)CCCC(C)Nc1ccnc2cc(Cl)ccc12 (centres undefined) [CHLOROQUINE] | Toxic |  |

| Molecule | Activity [1] | also measured |
| --- | --- | --- |
| CC(C)(N)Cc1ccc(Cl)cc1 [CHLORPHENTERMINE] | Toxic |  |
| CN(C)CCCN1c2ccccc2Sc2ccc(Cl)cc21 [CHLORPROMAZINE] | Toxic |  |
| CN(C)CCCC1(c2ccc(F)cc2)OCc2cc(C#N)ccc21 (centres undefined) [CITALOPRAM] | Toxic |  |
| CN(C)CCCN1c2ccccc2CCc2ccc(Cl)cc21 [CLOMIPRAMINE] | Toxic |  |
| CN1CCN(C2=Nc3cc(Cl)ccc3Nc3ccccc32)CC1 [CLOZAPINE] | Toxic |  |
| CN1CCN(C(c2ccccc2)c2ccccc2)CC1 [CYCLIZINE] | Toxic |  |
| CN1C(=O)CN=C(c2ccccc2)c2cc(Cl)ccc21 [DIAZEPAM] | Non-toxic |  |
| CC[C@H]1OC(=O)[C@H](C)[C@@H](O[C@H]2C[C@@](C)(OC)[C@@H](O)[C@H](C)O2)[C@H](C)[C@@H](O[C@@H]2O[C@H](C)C[C@H](N(C)C)[C@H]2O)[C@](C)(O)C[C@@H](C)C(=O)[C@H](C)[C@@H](O)[C@]1(C)O [ERYTHROMYCIN] | Non-toxic |  |
| O=C(CCCN1CCC(O)(c2ccc(Cl)cc2)CC1)c1ccc(F)cc1 [HALOPERIDOL] | Toxic |  |
| OCCOCCN1CCN(C(c2ccccc2)c2ccc(Cl)cc2)CC1 (centres undefined) [HYDROXYZINE] | Toxic |  |
| CN(C)CCCN1c2ccccc2CCc2ccccc21 [IMIPRAMINE] | Toxic |  |
| CN(C)CCCn1c2c(c3ccccc31)CCCCCC2 [IPRINDOLE] | Toxic |  |
| CNCCCC12CCC(c3ccccc31)c1ccccc12 [MAPROTILINE] | Toxic |  |
| Cc1cccc(CN2CCN(C(c3ccccc3)c3ccc(Cl)cc3)CC2)c1 (centres undefined) [MECLIZINE] | Toxic |  |
| C1CCC(C(CC2CCCCN2)C2CCCCC2)CC1 (centres undefined) [PERHEXILINE] | Toxic |  |
| CCC1(c2ccccc2)C(=O)NC(=O)NC1=O [PHENOBARBITAL] | Non-toxic |  |
| CC(=O)Nc1ccc(N2CCN(CCCN(C)C)CC2)cc1 [PIPERAMIDE] | Toxic |  |
| CN(C)CCCN1c2ccccc2Sc2ccccc21 [PROMAZINE] | Toxic |  |
| CC(C)NCC(O)COc1cccc2ccccc12 (centres undefined) [PROPRANOLOL] | Toxic |  |
| CCN(CC)CCCC(C)Nc1c2ccc(Cl)cc2nc2ccc(OC)cc12 (centres undefined) [QUINACRINE] | Toxic |  |
| CS(=O)(=O)O.C[C@H](NCc1ccc(OCc2cccc(F)c2)cc1)C(N)=O [SAFINAMIDE MESYLATE] | Toxic |  |
| [H]/N=C(/N)N[C@H]1[C@H](O)[C@@H](O)[C@H](O[C@@H]2O[C@@H](C)[C@](O)(C=O)[C@H]2O[C@@H]2O[C@@H](CO)[C@H](O)[C@@H](O)[C@@H]2NC)[C@@H](N/C(N)=N\[H])[C@@H]1O [STREPTOMYCIN] | Non-toxic |  |
| CC/C(=C(\c1ccccc1)c1ccc(OCCN(C)C)cc1)c1ccccc1 [TAMOXIFEN] | Toxic |  |
| CCN(CC)CCOc1ccc2c(c1)C(=O)c1cc(OCCN(CC)CC)ccc1-2 [TILORONE] | Toxic |  |
| CCCC[C@@H]1CC(=O)[C@]2(O)O[C@@H]3[C@@H](NC)[C@@H](O)[C@@H](NC)[C@H](O)[C@H]3O[C@@H]2O1 [TROSPECTOMYCIN] | Non-toxic |  |
| CCCC(CCC)C(=O)O [VALPROIC ACID] | Non-toxic |  |
| GENTAMICIN | Non-toxic |  |
